SMILES strings stand for the structures. Converted amounts (≈) assume the structure as drawn. Where two headings read alike, the source gives them in different places.

The target in test [1] is T1, DPP-IV (Homo sapiens, UniProt P27487). The experiment in a line: biochemical.
Test [2] concerns the target T1, DPP-IV. As to conditions: read-out: IC50 DPP-IV; ref Li et al., 2022; cited from earlier work.
Test [3] concerns Caco-2 cells. The experiment in a line: Inhibition of H2O2-induced intracellular ROS production. Type of test: cell-based. As to conditions: positive control 10 μg/mL, 1.0 mmol/L H2O2 6 h; H2O2 group 181.61 %.
Test [4] in a line: DPPH radical scavenging activity. The note with it: positive control. Put shortly: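 Test fractions in 80 % methanol at 2–14 µg/mL; positive control at 1–7 µg/mL. 50 µL sample plus 200 µL 0.1 mM DPPH in methanol, kept from light and shaken 30 min, then read at 517 nm.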
(Loss of DPPH colour is used to gauge radical scavenging.)

Test [5] is described as follows: ABTS radical scavenging activity. As to conditions: positive control. Put shortly: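 Test fractions in 70 % ethanol at 2–8 µg/mL; positive control at 1–7 µg/mL. Radical made by holding 7 mM ABTS with 0.14 M K₂S₂O₈ for 14 h, then diluted 35-fold in anhydrous ethanol. Sample mixed with radical solution, 6 min dark at 30°C, A734.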
The test system of test [6] is Caco-2 cells. The test can be described thus: Cytoprotective activity against H2O2-induced cell apoptosis. As to conditions: positive control 10 μg/mL; H2O2 group 23.84 %, control 3.92 %. Type of test: cell-based.
Test [7] addresses α-glucosidase (Saccharomyces cerevisiae, UniProt P53341). As to conditions: read-out: IC50 α-glucosidase; ref Tan et al. (2017); cited from earlier work.
The mark [8] stands for this setting: read-out: IC50 DPP-Ⅳ, phenolic standards.

T1 sequence (P27487 whole entry): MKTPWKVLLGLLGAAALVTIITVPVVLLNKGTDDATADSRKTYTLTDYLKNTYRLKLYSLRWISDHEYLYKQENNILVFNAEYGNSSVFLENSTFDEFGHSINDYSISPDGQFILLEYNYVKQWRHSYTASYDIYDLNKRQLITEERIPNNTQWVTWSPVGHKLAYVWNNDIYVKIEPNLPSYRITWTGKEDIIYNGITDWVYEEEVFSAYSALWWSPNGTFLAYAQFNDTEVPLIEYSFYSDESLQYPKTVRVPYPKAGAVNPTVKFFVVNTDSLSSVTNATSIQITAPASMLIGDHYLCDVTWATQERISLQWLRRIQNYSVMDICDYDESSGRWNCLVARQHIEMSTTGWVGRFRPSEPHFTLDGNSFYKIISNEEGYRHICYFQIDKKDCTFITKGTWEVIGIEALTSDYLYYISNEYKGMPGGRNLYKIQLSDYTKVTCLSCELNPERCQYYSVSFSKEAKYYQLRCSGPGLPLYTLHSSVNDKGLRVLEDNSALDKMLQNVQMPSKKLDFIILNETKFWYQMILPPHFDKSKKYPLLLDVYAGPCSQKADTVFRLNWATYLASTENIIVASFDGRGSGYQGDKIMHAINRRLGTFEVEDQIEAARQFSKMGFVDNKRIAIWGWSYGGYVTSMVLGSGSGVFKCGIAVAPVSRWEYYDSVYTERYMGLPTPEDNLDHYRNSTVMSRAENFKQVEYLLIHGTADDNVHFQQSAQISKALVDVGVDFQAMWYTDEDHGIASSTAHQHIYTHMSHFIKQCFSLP
Chain of α-glucosidase (P53341 whole entry): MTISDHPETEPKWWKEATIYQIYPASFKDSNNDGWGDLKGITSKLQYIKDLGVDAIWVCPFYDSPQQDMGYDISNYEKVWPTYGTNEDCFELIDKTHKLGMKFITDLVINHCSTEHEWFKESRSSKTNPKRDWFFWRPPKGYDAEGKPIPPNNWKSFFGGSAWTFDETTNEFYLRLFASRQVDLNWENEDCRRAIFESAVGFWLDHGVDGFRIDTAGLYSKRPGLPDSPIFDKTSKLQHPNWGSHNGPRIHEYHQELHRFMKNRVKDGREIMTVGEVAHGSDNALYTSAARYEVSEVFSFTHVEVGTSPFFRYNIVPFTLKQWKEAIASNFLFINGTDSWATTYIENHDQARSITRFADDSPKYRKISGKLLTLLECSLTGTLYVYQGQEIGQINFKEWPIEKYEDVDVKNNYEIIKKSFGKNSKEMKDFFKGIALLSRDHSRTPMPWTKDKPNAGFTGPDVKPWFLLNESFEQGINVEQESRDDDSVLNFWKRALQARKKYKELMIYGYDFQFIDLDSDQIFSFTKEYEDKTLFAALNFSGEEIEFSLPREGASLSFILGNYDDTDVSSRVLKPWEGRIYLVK

One may read the IC50 as the concentration at which inhibition is half-maximal. Regarding `Oc1cc(O)c2c(c1)O[C@H](c1ccc(O)c(O)c1)[C@@H](O)C2` [(+) - Catechin], the 50% inhibitory concentration (IC50) in test [1] (setting [8]) was found to be 132.8 ± 0.99 µM.

In turn, `Oc1cc(O)c2c(c1)O[C@H](c1ccc(O)c(O)c1)[C@H](O)C2` [(-) - Epicatechin] had an IC50 in test [1] of 104.3 ± 0.95 µM. Turning to `O=C(O)/C=C/c1ccc(O)c(O)c1` [Caffeic acid], in test [1], the IC50 worked out at 162.48 ± 0.16 µM. As for `O=C(/C=C/c1ccc(O)c(O)c1)O[C@@H]1C[C@](O)(C(=O)O)C[C@@H](O)[C@H]1O` [Chlorogenic acid], the figures for the IC50 in test [2] and in test [1] were 78.8 µM and 31.2 ± 2.58 µM, respectively. In test [1], `Oc1cc(O)c2c(c1)O[C@H](c1cc(O)c(O)c(O)c1)[C@@H](O)C2` [Gallocatechin] registered an IC50 of 81.9 ± 2.54 µM. `COC(=O)[C@]1(O)C[C@@H](O)[C@@H](O)[C@H](OC(=O)/C=C/c2ccc(O)c(O)c2)C1` [Methyl chlorogenic acid]: the IC50 in test [1] (setting [8]) is 192 ± 1.93 µM. `Oc1cc(O)c2c(c1)O[C@H](c1ccc(O)c(O)c1)[C@H](O)[C@H]2c1c(O)cc(O)c2c1O[C@H](c1ccc(O)c(O)c1)[C@@H](O)C2` [Procyanidin B1] had an IC50 in test [1] of over 200 µM. On to `O=C(O)c1ccc(O)c(O)c1` [Protocatechuic acid], for which the IC50 in test [1] was over 200 µM. In test [1], `O=C(O)[C@]1(O)C[C@@H](O)[C@@H](O)[C@H](O)C1` [Quinic acid] registered an IC50 of over 200 µM. In test [1], `O=C(O)c1ccccc1O` [Salicylic acid] came in with an IC50 of over 200 µM. As to `O=C1c2c(O)cc(O)cc2OC(c2ccc(O)c(O)c2)C1O` (centres unmarked) [Taxifolin], the midpoint of inhibition in test [1], the IC50, lay at 78.92 ± 0.62 µM. In the case of `O=C1O[C@H]([C@@H](O)CO)C(O)=C1O` [Vc], the “intracellular ROS level” value in test [3] is 110.92%. Also, the “IC50 DPPH radical scavenging” value in test [4] was 1.93 ± 0.01 µg/mL (≈ 11 µM). Besides, in test [5], the “IC50 ABTS radical scavenging” value stood at 3.58 ± 0.03 µg/mL (≈ 20.3 µM). The compound also gave an apoptosis rate in test [6] of 6.58%.

As to `Oc1cc(O)c2c(c1)O[C@H](c1ccc(O)c(O)c1)[C@@H](O)C2` [catechin], in test [7], the 50% inhibitory concentration (IC50) was 13.4 µM.
